Screening data from PubChem BioAssay.
Most compounds without a hit are left out; they make up all but 1.9% or so of the library.
LEDGF integ inh – blocks HIV-1 LEDGF/p75-dependent DNA integration; TR-FRET IN-LEDGF/p75 DNA integration, Eu/Cy5; inhibition, % at 3.7 µM; 370,000 compounds, 0.64% hits;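 active = inhibition above the screen-wide mean plus 3 SD, cut at about 13% in these data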;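 note: signal is the Cy5 over europium emission ratio at 671 and 618 nm; 0% = plate median of compound wells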
TDP2 absorb – TDP2 (human) inhibition, absorbance primary screen; O95551; recombinant TDP2, T5PNP hydrolysis, p-nitrophenol absorbance 415 nm; inhibition, % at 12.8 µM; 370,000 compounds, 0.34% hits; AID 720702;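 active = inhibition above the mean of all tested compounds plus 3 SD, set per campaign, cut at about 25% in these data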;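 note: 0% = DMSO with enzyme and 100% = buffer with substrate but no TDP2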
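Read-out basis: percent inhibition. System: recombinant human TDP2. Buffer or medium: Mg2+-containing Tris-HCl buffer, pH 7.5. Repeats: single replicate. Timing: reaction 2 h, 37 °C. Benchmarks: high control without enzyme, low control DMSO plus TDP2. Probe or stimulus: 5 mM T5PNP. Doses: 12.8 µM only. Measured by: epi absorbance of p-nitrophenol freed from T5PNP by hydrolysis.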
MBD2 inh – MBD2-methylated oligo binding inhibition; Q9UBB5; TR-FRET, MBD2 binding to methylated oligonucleotide; inhibition, % at 4.4 µM; 370,000 compounds, 0.31% hits; AID 686964; in the data active = inhibition above about 13%
Target sequence (Q9UBB5 whole entry, looked up): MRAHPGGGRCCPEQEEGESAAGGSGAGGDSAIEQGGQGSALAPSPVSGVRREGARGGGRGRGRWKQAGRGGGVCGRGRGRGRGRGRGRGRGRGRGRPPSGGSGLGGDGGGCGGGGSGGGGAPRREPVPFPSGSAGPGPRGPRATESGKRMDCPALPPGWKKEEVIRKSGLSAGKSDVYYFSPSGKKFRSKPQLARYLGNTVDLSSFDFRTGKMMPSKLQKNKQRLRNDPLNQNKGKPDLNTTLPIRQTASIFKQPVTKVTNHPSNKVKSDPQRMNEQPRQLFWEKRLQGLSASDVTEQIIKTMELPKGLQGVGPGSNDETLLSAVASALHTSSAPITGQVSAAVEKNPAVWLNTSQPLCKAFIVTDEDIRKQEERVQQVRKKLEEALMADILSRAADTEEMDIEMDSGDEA
Rin1-Abl PPI inh – human Rin1-Abl interaction inhibition; TR-FRET Rin1/Abl binding, biochemical; inhibition, % at 7.35 µM; AID 588664; 360,000 compounds, 0.4% hits; in the data active = inhibition above about 5%, passing the limit was not always enough
UHRF1 MBD2 ctr – UHRF1 methyl-DNA binding inhibition | Q96T88 | UHRF1 binding to methylated oligo, TR-FRET | inhibition, % at 4.4 µM | 370,000 compounds, 0.75% hits | AID 687016; in the data active = inhibition above about 21%;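 note: UHRF1 SRA domain binding a hemimethylated CpG hairpin DNA probe; 0% = median of test compound wells and 100% = reference inhibitor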
IN multimer up – counter-screen for LEDGF/p75 integration inhibitors: HIV-1 integrase multimerization activators. shares compounds with LEDGF integ inh. TR-FRET HIV-1 integrase multimerization, biochemical. activation, % at 7.7 µM. 2,000 compounds, 17% hits. AID 1053131; in the data active = activation above about 8.9%
TRFRET interf – TR-FRET optical interference, LEDGF/p75 integration counter-screen | shares compounds with LEDGF integ inh | TR-FRET optical interference counterscreen, HIV-1 IN multimerization | inhibition, % at 7.7 µM | 2,000 tested, under 10 active | AID 1053135;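 active = inhibition above the mean over all tested compounds plus 3 SD, which no compound reached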;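 note: 0% = integrase with antibodies and DMSO and 100% = antibodies without integrase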
LEDGF integ conf – LEDGF/p75-dependent HIV-1 integration inhibition, confirmation; shares compounds with LEDGF integ inh; TR-FRET LEDGF/p75-dependent HIV-1 integration, biochemical; inhibition, % at 3.7 µM; 2,000 compounds, 36% hits; AID 1053136; in the data active = inhibition above about 14%
Active calls of the source: *; . = not tested or not shown.

SMILES | LEDGF integ inh | TDP2 absorb | MBD2 inh | Rin1-Abl PPI inh | UHRF1 MBD2 ctr | IN multimer up | TRFRET interf | LEDGF integ conf
Cc1noc(/C=C/N(C)C)c1S(=O)(=O)N1CCCC(C(=O)Nc2ccc3c(c2)OCO3)C1 (configuration not stated) | 15* | -10 | 1 | 0 | 0 | -1 | 6 | -4
C=CCN1C(=O)[C@@H](CC(=O)N2CCOCC2)[C@]2(C(=O)OC)CCCCC=C12 | 0 | -2 | 3 | . | -1 | . | . | .
COc1ccc(-n2c(SCC(=O)N3CCCCC3C)nnc2-c2ccncc2)cc1 (configuration not stated) | -3 | 10 | 1 | . | 2 | . | . | .
CCCCn1c(NC(=O)c2ccccc2)nc2ccccc21 | 26* | -25 | 0 | -3 | -6 | -1 | 7 | 25*
O=C(NCC1CC1)C1(S(=O)(=O)c2ccccc2)CC=CC1 | 4 | 1 | -2 | 1 | -6 | . | . | .
COC(=O)c1cc(-c2ccc(C)c(C)c2)c(=O)n2c1CCC2 | -1 | 3 | 6 | . | 1 | . | . | .
CCOC(=O)[C@@]12CCCC3=C1N(CCC3)C(=O)[C@H]2CC(=O)N1CCN(C(=O)c2ccco2)CC1 | 6 | -9 | -8 | . | -1 | . | . | .
COCCNC(=O)C1(S(=O)(=O)c2ccccc2)CC=CC1 | 24* | -13 | -6 | 2 | 0 | 0 | 0 | 0
CNC(=O)CSc1nc2ccccc2c(=O)n1-c1cc(OC)ccc1OC | 18* | -5 | -2 | 3 | 0 | -2 | 12 | -9
O=C(COC(=O)/C=C/c1ccco1)Nc1cc(S(=O)(=O)N2CCOCC2)ccc1Cl | 15* | 5 | 2 | 1 | 17 | 1 | -6 | -13
COC(=O)c1ccccc1-c1ccc(/C=N/NC(N)=O)o1 | 1 | 11 | 0 | -6 | 0 | . | . | .
Cc1[nH]c2ccccc2c1CC(=O)Nc1ccc(Nc2cccnc2)c(-c2cc(C(F)(F)F)cc(C(F)(F)F)c2)c1 | -4 | 5 | -2 | . | 0 | . | . | .
COc1ccc(Nc2nc(N3CCOCC3)nc(N3CCOCC3)n2)cc1Cl | -3 | -1 | 0 | -3 | 2 | . | . | .
Cc1cccc(NC(=S)Nc2ccc(N3CCOCC3)cc2)c1C | 21* | 19 | -1 | -4 | 0 | -2 | 9 | 6
CCOc1cc(/C=C2\C(=O)N(Cc3ccco3)C(C)=C2C(=O)OC)ccc1O | 14* | 2 | -9 | 2 | 1 | 1 | -5 | -4
COc1ccc(S[C@]2(C(=O)N3CCN(C(C)=O)CC3)CC(=O)N(C(=O)CCc3ccccc3)[C@@H]2c2ccc(OC)cc2)cc1 | 6 | -8 | 7 | . | 7 | . | . | .
Cc1nn(-c2ccccc2)c(Cl)c1C1C(C#N)=C(N)Oc2n[nH]c(C)c21 (configuration not stated) | 0 | 12 | 0 | 3 | -8 | . | . | .
Cc1nn(Cc2ccc(F)cc2)c(C)c1NC(=O)c1noc2c1CCCCC2 | 40* | 2 | 0 | 0 | -1 | -1 | 2 | -3
COCCCC1CCN(C(=O)C2CCC(=O)N(CCCc3ccccc3)C2)CC1 (configuration not stated) | 20* | 4 | -3 | -2 | 2 | 2 | -6 | 2
O=Cc1ccc(/C=C2\c3ccccc3C(=O)N2c2ccccc2)o1 | 38* | 3 | -5 | . | 7 | 2 | -10 | 20*
CCS(=O)(=O)N1CCC2(CC1)OCCN2S(=O)(=O)c1ccccc1 | 26* | -1 | 8 | 2 | 17 | -6 | 22 | 6
O=C(Nc1nccs1)c1ccc(S(=O)(=O)N2CCCCC2)cc1 | 15* | -2 | 2 | -3 | 2 | 0 | -1 | 2
